Here are results for one compound from ChEMBL document CHEMBL1687717 (Antimicrob Agents Chemother, 2008).

Data set [1] deals with Staphylococcus aureus. Put plainly: Growth inhibition of Staphylococcus aureus MN8 using 5% compound-formulated gel after 24 hrs. It is filed as functional, organism-based. The method in brief: (§1)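 Agar disk test: paper disks carrying 30 µl of 5% GML in K-Y warming gel were placed on Todd-Hewitt agar lawns of about 10^6 L. crispatus or S. aureus MN8. Plates were incubated overnight at 37°C in 7% CO2 and scored for visible growth inhibition around the disks. Done in quadruplicate.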

Data set [2] concerns Rhesus monkey. Put plainly: Toxicity in rhesus monkey assessed as induction of vaginal mucosal lesions administered twice daily dose of 5% compound-formulated gel for first 8 weeks followed by 3-weeks rest period and subsequent once daily dose for […] measured 6 months post dose by extensive colposcopy. It is filed as organism-based, Macaca mulatta. The note with it: in vivo, topical_or_ocular, 4383 h.

Data set [3] can be described thus: Effect on growth of vaginal Lactobacillus flora in rhesus monkey administered twice daily dose of 5% compound-formulated gel for first 8 weeks followed by 3-weeks rest period and subsequent once daily dose for […] measured 6 months post dose. The settings on record: in vivo, topical_or_ocular, 4383 h. A digest of the protocol:
(§2)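 Rhesus macaques (9 on GML, 3 on vehicle per time point) received 1 ml intravaginal gel containing 50 mg GML in K-Y warming gel, or vehicle gel, by needleless syringe. Dosing was twice daily for 8 weeks, then 3 weeks of rest, then once daily for 11 weeks. Vaginal swabs were taken 1 h post-dose, held at 4°C, serially diluted in Todd-Hewitt broth and plated on chocolate agar at 37°C in 7% CO2.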

Data set [4] relates to Rhesus monkey. The data set can be described thus: Toxicity in rhesus monkey assessed as induction of vaginal inflammation administered twice daily dose of 5% compound-formulated gel for first 8 weeks followed by 3-weeks rest period and subsequent once daily dose for […] measured 6 months post dose by extensive colposcopy. The settings on record: in vivo, topical_or_ocular, 4383 h. It is filed as organism-based, Macaca mulatta.

A further data set concerns Gardnerella. Put plainly: Bactericidal activity against Gardnerella at >=20 ug/ml. It is filed as functional.
Data set [5] concerns Human immunodeficiency virus 1. The data set can be described thus: Antiviral activity against HIV1 infected in human T cells assessed as inhibition of viral infection at 100 ug/mL. The data set is classed as functional, organism-based. The settings on record: T-cell.
The nature of data set [6]: Effect on lactic acid production in Lactobacillus crispatus at 50 ug/ml after 8 to 24 hrs. It is filed as ADME. A digest of the protocol:
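Todd-Hewitt broth cultures of L. crispatus were started at 3.0 x 10^6/ml with or without nonformulated GML at 50 µg/ml and incubated at 37°C with shaking. Culture pH was measured on samples removed at set times as an acid-production read-out.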

The test system of a further data set is Staphylococcus. Put plainly: Effect on growth of vaginal coagulase negative staphylococci flora in rhesus monkey administered twice daily dose of 5% compound-formulated gel for first 8 weeks followed by 3-weeks rest period and subsequent once daily dose for […] measured 6 months post dose. The data set is classed as functional, organism-based. A digest of the protocol: as §2

Data set [7] can be described thus: Effect on growth of Lactobacillus crispatus at 50 ug/ml after 24 hrs. The method in brief: (§3)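 L. crispatus grown in Todd-Hewitt broth flasks at 37°C with shaking, with or without nonformulated GML at 20, 50 or 100 µg/ml. The starting inoculum was 3.0 x 10^6/ml. Samples were taken over 24 h for CFU plate counts.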
The next data set concerns Haemophilus. The data set can be described thus: Bactericidal activity against Haemophilus at >=20 ug/ml. The data set is classed as functional, organism-based.
The test system of a further data set is Helicobacter. The data set can be described thus: Bactericidal activity against Helicobacter at >=20 ug/ml. It is filed as functional.
Data set [8] is described as follows: Effect on growth of Lactobacillus crispatus using 5% compound-formulated gel after 24 hrs. The method in brief:
as §1

The subject of data set [9] is Staphylococcus aureus. The data set can be described thus: Inhibition of Staphylococcus aureus MN8 infection induced IL-8 production in human HVEC assessed as at 100 ug/ml by enzyme-linked immunosorbent assay. The data set is classed as functional, organism-based. The method in brief: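 Human vaginal epithelial cells in keratinocyte serum-free medium without antibiotics were seeded 2–3 days beforehand in 96-well plates. S. aureus MN8 was grown overnight in Todd-Hewitt broth, washed and resuspended in PBS at pH 7.2. Cells received 10^6–10^8 CFU in triplicate, with or without GML at 100 µg/ml, for 6 h. IL-8 was measured by ELISA.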

The subject of data set [10] is Lactobacillus crispatus. The data set can be described thus: Suppression of cell viability loss of Lactobacillus crispatus in stationary phase culture at 100 ug/ml after 48 hrs.
The subject of data set [11] is Lactobacillus crispatus. The data set can be described thus: Suppression of cell viability loss of Lactobacillus crispatus in stationary phase culture at 100 ug/ml after 48 hrs. The data set is classed as functional. The method in brief: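 Stationary-phase L. crispatus broth cultures were incubated a further 48 h at 37°C without GML or with GML at 100 µg/ml. Viable counts were then determined by plating.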

Data set [12] in a line: Effect on growth of Lactobacillus crispatus at 20 ug/ml after 24 hrs. The method in brief:
as §3

Structures are written as SMILES. Activity calls are given as the source filed them. No cut-off for these calls is given here.

For the compound `CCCCCCCCCCCC(=O)OCC(O)CO` (stereo unspecified) [GLYCEROL MONOLAURATE], the “growth inhibition (GI)” value in the data set on Staphylococcus aureus [1] is “Active”. Further, the Activity entry (in the data set on Rhesus monkey [2]; in [3]; in the data set with Rhesus monkey [4]; in [6]; in the data set on Staphylococcus; in [7]) was “Non-toxic” each time. The Activity entry in data set [8] and in data set [12] was “Non-toxic” each time. In addition, the inhibition entry (in the data set on Gardnerella; in [5]; with Haemophilus; in the data set on Helicobacter; in the data set on Staphylococcus aureus [9]) was “Active” each time. Besides, the outcome in the data set with Lactobacillus crispatus [10] and with Lactobacillus crispatus [11] was Active.
